Laboratory results as given in ChEMBL document CHEMBL3763118, “Trioxolane-Mediated Delivery of Mefloquine Limits Brain Exposure in a Mouse Model of Malaria” (ACS Med Chem Lett, 2015).
pEC50: −log10 of the molar value. Activity calls are given as the source filed them. No cut-off for these calls is given here.

Key:
Plasmodium berghei [1] = assay: Antimalarial activity against Plasmodium berghei infected in Swiss-Webster mouse assessed as mouse survival at 9.5 mg/kg qd for 4 days administered via oral gavage; format: functional, organism-based
How it was run: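 Female Swiss-Webster mice (n = 5 per arm) were inoculated with 10^6 P. berghei parasites. Oral gavage once daily for 4 days, starting on the day of inoculation; doses were equimolar across compounds. Parasitemia, morbidity and survival were followed daily for 28 days, with euthanasia as the protocol required.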

[2] = Stability in human plasma after 120 mins by LC/MS analysis; format: ADME, cell-free; settings: read-out: Stability
How it was run: (§1)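 Compounds were incubated at 37 °C in human plasma or whole blood for 240 min (120 min in some plasma cases). The value is the percent of parent remaining.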

Plasmodium falciparum = assay: Antiplasmodium activity against Plasmodium falciparum W2 by flow cytometry; format: functional, organism-based
How it was run: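 Activity against P. falciparum, reported as EC50, the mean of three or six separate determinations.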

[3] = Ratio of drug level in human blood to plasma; format: ADME, cell-free; settings: whole blood and plasma
Plasma [4] = assay: Prodrug activation in Plasmodium chabaudi infected Balb/c mouse plasma assessed as mefloquine level at 50 mg/kg, ip at 30 mins by LC-MS/MS analysis; format: organism-based; settings: in vivo, 0.5 h
How it was run: (§2)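 Infected mice (P. chabaudi) each got one i.p. dose of 50 mg/kg of the trioxolane conjugate. Blood and brain were collected over 24 h. Plasma and brain were analysed for intact conjugate and for released mefloquine.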

[5] = Tmax in Plasmodium chabaudi infected Balb/c mouse at 50 mg/kg, ip by LC-MS/MS analysis; format: ADME, organism-based; settings: in vivo
How it was run: (§3)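 Noncompartmental plasma PK after one i.p. dose of 50 mg/kg in uninfected mice and in P. chabaudi-infected mice. Parameters are terminal t1/2, tmax, Cmax, AUCinf, CL/F, Vz/F, MRTlast and MRTinf. F is the fraction of drug reaching systemic exposure after the i.p. dose.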

[6] = Mean residence time (last) in Balb/c mouse at 50 mg/kg, ip by LC-MS/MS analysis; format: ADME, organism-based; settings: in vivo; how it was run: as §3
Plasmodium chabaudi [7] = assay: Antimalarial activity against Plasmodium chabaudi infected in Balb/c mouse assessed as parastemia at 50 mg/kg, ip measured 4 day postinoculation (reference value: 4.6 +/- 0.5 %); format: functional
How it was run: (§4)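 Mice infected with P. chabaudi received one i.p. dose on day 4 postinoculation. Parasitemia (%) was measured on days 4, 7 and 13 postinoculation and reported as mean ± SEM. Animals in poor health were sacrificed on day 8 as the protocol required.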

[8] = Mean residence time (infinity) in Plasmodium chabaudi infected Balb/c mouse at 50 mg/kg, ip by LC-MS/MS analysis; format: ADME, organism-based; settings: in vivo; how it was run: as §3
Plasmodium chabaudi [9] = assay: Antimalarial activity against Plasmodium chabaudi infected in Balb/c mouse assessed as parastemia at 16.5 mg/kg, ip measured 7 day postinoculation (reference value: 34 +/- 2.3 %); format: functional; how it was run: as §4
Plasmodium chabaudi [10] = assay: Antimalarial activity against Plasmodium chabaudi infected in Balb/c mouse assessed as parastemia at 50 mg/kg, ip measured 7 day postinoculation (reference value: 34 +/- 2.3 %); format: functional; how it was run: as §4
[11] = Tmax in Balb/c mouse at 50 mg/kg, ip by LC-MS/MS analysis; format: ADME, organism-based; settings: in vivo; how it was run: as §3
[12] = Apparent oral clearance in Plasmodium chabaudi infected Balb/c mouse at 50 mg/kg, ip by LC-MS/MS analysis; format: ADME, organism-based; settings: in vivo; how it was run: as §3
[13] = Apparent volume of distribution during terminal phase in Plasmodium chabaudi infected Balb/c mouse at 50 mg/kg, ip by LC-MS/MS analysis; format: ADME, organism-based; settings: in vivo, read-out: Vz/F; how it was run: as §3
[14] = Terminal half life in Plasmodium chabaudi infected Balb/c mouse at 50 mg/kg, ip by LC-MS/MS analysis; format: ADME, organism-based; settings: in vivo, read-out: beta t1/2 (converted); how it was run: as §3
[15] = Stability in human plasma after 240 mins by LC/MS analysis; format: ADME, cell-free; settings: read-out: Stability; how it was run: as §1
[16] = Mean residence time (last) in Plasmodium chabaudi infected Balb/c mouse at 50 mg/kg, ip by LC-MS/MS analysis; format: ADME, organism-based; settings: in vivo; how it was run: as §3
Plasmodium chabaudi [17] = assay: Antimalarial activity against Plasmodium chabaudi infected in Balb/c mouse assessed as parastemia at 8 mg/kg, ip measured 7 day postinoculation (reference value: 34 +/- 2.3 %); format: functional; how it was run: as §4
[18] = Mean residence time (infinity) in Balb/c mouse at 50 mg/kg, ip by LC-MS/MS analysis; format: ADME, organism-based; settings: in vivo; how it was run: as §3
[19] = Apparent oral clearance in Balb/c mouse at 50 mg/kg, ip by LC-MS/MS analysis; format: ADME, organism-based; settings: in vivo; how it was run: as §3
Brain = assay: Prodrug activation in Plasmodium chabaudi infected Balb/c mouse brain assessed as mefloquine level at 50 mg/kg, ip at 24 hrs by LC-MS/MS analysis; format: organism-based; settings: in vivo; how it was run: as §2
Plasmodium chabaudi [20] = assay: Antimalarial activity against Plasmodium chabaudi infected in Balb/c mouse assessed as parastemia at 50 mg/kg, ip measured 13 day postinoculation; format: functional; how it was run: as §4
Plasmodium chabaudi [21] = assay: Antimalarial activity against Plasmodium chabaudi infected in Balb/c mouse assessed as parastemia at 16.5 mg/kg, ip measured 4 day postinoculation (reference value: 4.6 +/- 0.5 %); format: functional; how it was run: as §4
[22] = AUC (infinity) in Plasmodium chabaudi infected Balb/c mouse at 50 mg/kg, ip by LC-MS/MS analysis; format: ADME, organism-based; parameters: dose 50 mg/kg, route intraperitoneal, time infinity; settings: in vivo; how it was run: as §3
[23] = AUC (infinity) in Balb/c mouse at 50 mg/kg, ip by LC-MS/MS analysis; format: ADME, organism-based; parameters: dose 50 mg/kg, time infinity, route intraperitoneal; settings: in vivo; how it was run: as §3
[24] = Apparent volume of distribution during terminal phase in Balb/c mouse at 50 mg/kg, ip by LC-MS/MS analysis; format: ADME, organism-based; settings: in vivo, read-out: Vz/F; how it was run: as §3
[25] = Terminal half life in Balb/c mouse at 50 mg/kg, ip by LC-MS/MS analysis; format: ADME, organism-based; settings: in vivo, read-out: beta t1/2 (converted); how it was run: as §3
Plasmodium chabaudi [26] = assay: Antimalarial activity against Plasmodium chabaudi infected in Balb/c mouse assessed as parastemia at 8 mg/kg, ip measured 4 day postinoculation (reference value: 4.6 +/- 0.5 %); format: functional; how it was run: as §4
Plasmodium chabaudi [27] = assay: Antimalarial activity against Plasmodium chabaudi infected in Balb/c mouse assessed as parastemia at 16.5 mg/kg, ip measured 13 day postinoculation; format: functional; how it was run: as §4
[28] = Stability in human blood after 240 mins by LC/MS analysis; format: ADME; settings: whole blood, read-out: Stability; how it was run: as §1
[29] = Tmax in Plasmodium chabaudi infected Balb/c mouse plasma at 50 mg/kg, ip by LC-MS/MS analysis; format: ADME, organism-based; how it was run: as §2
[30] = Cmax in Plasmodium chabaudi infected Balb/c mouse at 50 mg/kg, ip by LC-MS/MS analysis; format: ADME, organism-based; parameters: dose 50 mg/kg, route intraperitoneal; settings: in vivo; how it was run: as §3
Plasma [31] = assay: Prodrug activation in Plasmodium chabaudi infected Balb/c mouse plasma assessed as mefloquine level at 50 mg/kg, ip at 24 hrs by LC-MS/MS analysis; format: organism-based; settings: in vivo; how it was run: as §2
[32] = Cmax in Balb/c mouse at 50 mg/kg, ip by LC-MS/MS analysis; format: ADME, organism-based; parameters: dose 50 mg/kg, route intraperitoneal; settings: in vivo; how it was run: as §3
[33] = Drug level in Plasmodium chabaudi infected Balb/c mouse brain at 10 mg/kg, ip at 24 hrs by LC-MS/MS analysis; format: ADME, organism-based; settings: read-out: Drug uptake
How it was run: (§5)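 P. chabaudi-infected mice given a single 10 mg/kg i.p. dose. Blood and brain were sampled over 24 h and analysed for drug concentrations. Plasma concentration–time course used; brain levels reported at three time points.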

Plasmodium chabaudi [34] = assay: Antimalarial activity against Plasmodium chabaudi infected in Balb/c mouse assessed as parastemia at 10 mg/kg, ip administered as single dose measured 4 day postinoculation (reference value: 4.6 +/- 0.5 %); format: functional
Plasmodium berghei [35] = assay: Antimalarial activity against Plasmodium berghei infected in Swiss-Webster mouse assessed as decrease in parasitemia at 10 mg/kg qd for 4 days administered via oral gavage; format: functional, organism-based
How it was run: (§6)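 Female Swiss-Webster mice (n = 5 per arm) inoculated with 10^6 P. berghei parasites. Compound or vehicle given by oral gavage once daily for 4 days, starting on the day of inoculation. Parasitemia, morbidity and mortality recorded daily over 28 days; mice euthanized as required by study protocol.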

[36] = Tmax in Plasmodium chabaudi infected Balb/c mouse plasma at 10 mg/kg, ip by LC-MS/MS analysis; format: ADME, organism-based; how it was run: as §5
Plasmodium chabaudi [37] = assay: Antimalarial activity against Plasmodium chabaudi infected in Balb/c mouse assessed as parastemia at 10 mg/kg, ip administered as single dose measured 7 day postinoculation (reference value: 34 +/- 2.3 %); format: functional
Plasmodium berghei [38] = assay: Antimalarial activity against Plasmodium berghei infected in Swiss-Webster mouse assessed as mouse survival upto day 28 at 10 mg/kg qd for 4 days administered via oral gavage; format: functional, organism-based; how it was run: as §6
Plasmodium chabaudi [39] = assay: Antimalarial activity against Plasmodium chabaudi infected in Balb/c mouse assessed as parastemia at 10 mg/kg, ip measured 13 day postinoculation; format: functional

CC(C)(N)CNC(=O)O[C@H]1CCC[C@@]2(C1)OOC1(O2)C2CC3CC(C2)CC1C3 (some centres undefined)
Activity (Plasmodium berghei [1]): Active
remaining at 2 h [2]: 97%
pEC50 (Plasmodium falciparum): 8.57

CC(C)(N)CNC(=O)C[C@H]1CC[C@]2(CC1)OOC1(O2)C2CC3CC(C2)CC1C3 (some centres undefined)
blood plasma ratio [3]: 1.5
pEC50 (Plasmodium falciparum): 8.60

O=C(O[C@H]1CCC[C@@]2(C1)OOC1(O2)C2CC3CC(C2)CC1C3)N1CCCC[C@@H]1[C@@H](O)c1cc(C(F)(F)F)nc2c(C(F)(F)F)cccc12 (some centres undefined)
blood plasma ratio [3]: 0.7
Drug metabolism (Plasma [4]): metabolite_notdetected
Tmax [5]: 2 h
MRT last [6]: 6.93 h
Activity (Plasmodium chabaudi [7]): 5.4%
MRT inf [8]: 10.6 h
Activity (Plasmodium chabaudi [9]): 0.7%
Activity (Plasmodium chabaudi [10]): 0%
Tmax [11]: 1 h
CL/F [12]: 61.2 mL/min/kg
Vd/F [13]: 45.5 L/kg
half-life [14]: 8.6 h
remaining at 4 h [15]: 94%
MRT last [16]: 6.43 h
Activity (Plasmodium chabaudi [17]): 33%
MRT inf [18]: 11 h
CL/F [19]: 24.5 mL/min/kg
Drug metabolism (Brain): 250 ng/mL
Activity (Plasmodium chabaudi [20]): 0%
Activity (Plasmodium chabaudi [21]): 4.5%
AUC(0-inf) [22]: 13600 ng·h/mL
AUC(0-inf) [23]: 34100 ng·h/mL
Vd/F [24]: 17.8 L/kg
half-life [25]: 8.41 h
Activity (Plasmodium chabaudi [26]): 4.8%
pEC50 (Plasmodium falciparum): 8.52
Activity (Plasmodium chabaudi [27]): 0.65%
remaining at 4 h [28]: 85%
Tmax [29]: 0.5 h
Cmax [30]: 1570 ng/mL
Drug metabolism (Plasma [31]): metabolite_detected
Cmax [32]: 3620 ng/mL

C[C@@H]1CC[C@H]2[C@@H](C)C(=O)O[C@@H]3O[C@@]4(C)CC[C@@H]1[C@]32OO4 [ARTEMISININ]
pEC50 (Plasmodium falciparum): 8.03

O[C@@H](c1cc(C(F)(F)F)nc2c(C(F)(F)F)cccc12)[C@H]1CCCCN1 (racemic) [(S,R)-MEFLOQUINE]
blood plasma ratio [3]: 1.6
concentration at 24 h [33]: 1400 ng/mL
Activity (Plasmodium chabaudi [34]): 4.8%
remaining at 4 h [15]: 97%
inhibition (Plasmodium berghei [35]): Active
Tmax [36]: 5 min
pEC50 (Plasmodium falciparum): 8.60
Activity (Plasmodium chabaudi [37]): 0.02%
remaining at 4 h [28]: 95%
Activity (Plasmodium berghei [38]): Active
Activity (Plasmodium chabaudi [39]): 0%
